Results on eight molecules are retold here after ChEMBL document CHEMBL1151874, “Design and synthesis of novel hybrid benzamide-peptide histone deacetylase inhibitors” (Bioorg Med Chem Lett, 2009).

Calls of active or inactive are those of the source. The rule behind the calls is not given here. Non-standard residues stand in square brackets, D forms with d. Residues, ends and D or L forms follow the SMILES beside them. *: point of attachment. Asu = N[C@@H](CCCCCC(=O)O)C(=O)O; NH(2-NH2-phenyl) = Nc1ccccc1N*

Assay [1] addresses Histone deacetylase 3 (Homo sapiens, UniProt O15379). The assay can be described thus: Inhibition of human recombinant HDAC3. A digest of the protocol:
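Recombinant human HDAC1 or HDAC3 enzyme inhibition assay. IC50 values are means of two experiments, with standard error reported.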

The target of assay [2] is Histone deacetylase 1 (Homo sapiens, UniProt Q13547). The assay can be described thus: Inhibition of human recombinant HDAC1. In a few lines:
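Enzyme source: recombinant human HDAC1. IC50 reported as mean of two experiments with standard error.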

In assay [3] the target is Histone deacetylase (Homo sapiens) (UniProt Q13547+O15379+Q9UBN7+Q92769+Q9UQL6+Q8WUI4+Q9BY41+Q96DB2+P56524+Q9UKV0+Q969S8). Briefly: Inhibition of HDAC in human GM15850 cells assessed as effect on histone H3 acetylation at 20 uM after 48 hrs by Western blot analysis. It counts as cell-based. In a few lines:
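Human lymphoblastoid line GM15850 exposed to compound at 20 µM for 48 h; endogenous histone H3 acetylation judged by western blot.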
Background: In western blotting, separated proteins are transferred to a membrane and probed.

For assay [4], the species on record is Homo sapiens. Briefly: Selectivity ratio of IC50 for human recombinant HDAC1 to IC50 for human recombinant HDAC3.
A short description of assay [5]: Inhibition of Eimeria tenella HDAC1 assessed as [3H]acetate release by scintillation counting.

Sequence of Histone deacetylase 1 (Q13547 whole entry): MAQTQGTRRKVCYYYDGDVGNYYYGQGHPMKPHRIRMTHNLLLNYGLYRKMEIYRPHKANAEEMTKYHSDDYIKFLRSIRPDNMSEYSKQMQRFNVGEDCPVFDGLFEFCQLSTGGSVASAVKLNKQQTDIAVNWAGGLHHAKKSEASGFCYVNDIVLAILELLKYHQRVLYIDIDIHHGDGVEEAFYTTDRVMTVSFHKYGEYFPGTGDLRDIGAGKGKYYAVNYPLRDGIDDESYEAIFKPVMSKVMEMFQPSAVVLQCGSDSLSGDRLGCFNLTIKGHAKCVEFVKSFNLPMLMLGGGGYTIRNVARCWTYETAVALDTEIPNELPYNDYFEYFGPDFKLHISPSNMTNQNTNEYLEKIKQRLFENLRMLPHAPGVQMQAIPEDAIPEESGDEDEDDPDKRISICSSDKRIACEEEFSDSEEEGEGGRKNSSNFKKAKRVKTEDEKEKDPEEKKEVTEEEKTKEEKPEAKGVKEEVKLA
Sequence of Histone deacetylase 3 (O15379 whole entry): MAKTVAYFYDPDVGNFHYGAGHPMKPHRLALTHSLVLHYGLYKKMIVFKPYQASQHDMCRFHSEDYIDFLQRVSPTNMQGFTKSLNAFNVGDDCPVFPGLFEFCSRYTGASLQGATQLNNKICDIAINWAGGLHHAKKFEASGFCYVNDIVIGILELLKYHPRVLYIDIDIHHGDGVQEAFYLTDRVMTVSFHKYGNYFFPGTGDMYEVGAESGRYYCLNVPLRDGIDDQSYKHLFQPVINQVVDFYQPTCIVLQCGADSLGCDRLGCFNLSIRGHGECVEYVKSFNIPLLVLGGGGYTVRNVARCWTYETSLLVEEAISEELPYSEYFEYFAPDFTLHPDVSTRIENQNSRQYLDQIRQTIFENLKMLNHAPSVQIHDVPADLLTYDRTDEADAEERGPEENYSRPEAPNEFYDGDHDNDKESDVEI

One may read the IC50 as the point on the concentration scale where inhibition reaches its midpoint. In the case of `Nc1ccccc1NC(=O)CCCCC[C@H](NC(=O)[C@@H]1CCCN1C(=O)[C@@H](N)Cc1ccccc1)C(=O)Nc1ccccc1N`, the IC50 in assay [1] came to 3.4 µM; in assay [2] it was 7.3 µM.

For the molecule `Cc1ccc(C(=O)NCC(=O)NCCC(=O)Nc2ccccc2N)cc1`, the IC50 in assay [1] was determined as 4.3 µM; in assay [2] it was 83.9 µM. Also, in assay [3], the outcome was Active. The Ratio IC50 in assay [4] is 19.

`Nc1ccccc1NC(=O)CCCCC[C@@H]1NC(=O)[C@H]2CCCN2C(=O)[C@H](Cc2ccccc2)NC(=O)[C@H](Cc2ccccc2)NC1=O`: the IC50 turned out to be 5.6 µM in assay [1] and 20.5 µM in assay [2].

Consider `N=C(N)NCCC[C@@H]1NC(=O)CNC(=O)[C@H](CCCCCC(=O)Nc2ccccc2N)NC(=O)CNC1=O` (cyclo([Asu](NH(2-NH2-phenyl))GRG)), for which, in assay [3], the outcome was Active.

For `CCC(=O)CCCCC[C@@H]1NC(=O)[C@H]2CCCCN2C(=O)[C@H]([C@@H](C)CC)NC(=O)[C@H](Cc2cn(OC)c3ccccc23)NC1=O` [APICIDIN], in assay [5], the IC50 came to 0.004 µM.

For `N=C(N)NCCC[C@H](N)C(=O)NCC(=O)N[C@@H](CCCCCC(=O)Nc1ccccc1N)C(=O)Nc1ccccc1N`, the figures for the IC50 in assay [1] and in assay [2] were 1.3 µM and 4.7 µM, respectively. Further, in assay [3], the result was Active.

Regarding `Nc1ccccc1NC(=O)CCCCC[C@H](NC(=O)[C@H]1CCCN1C(=O)[C@@H](N)Cc1ccccc1)C(=O)N[C@@H](Cc1ccccc1)C(=O)O`, the values for the concentration for half-maximal inhibition (IC50) in assay [1] and in assay [2] were 27.2 µM and 84.2 µM, respectively.

On to `Cc1ccc(C(=O)N[C@@H](CCCN=C(N)N)C(=O)NCCC(=O)Nc2ccccc2N)cc1`, for which the IC50 in assay [1] stood at 2.2 µM; in assay [2], 9.2 µM.
